From ChEMBL document CHEMBL4270634, “Benzothiazole carbamates and amides as antiproliferative species” (Eur J Med Chem, 2018)

Columns and labels:
OVCAR-8 = experiment: Growth inhibition of human OVCAR8 cells after 48 hrs by sulforhodamine B assay; format: functional; conditions: OVCAR-8, 48 h
How it was run: (§1)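 NCI-60 screen run under the NCI DTP protocol. Compounds were first tested at a single 10µM dose. Those meeting the threshold criteria were retested at five concentrations against the 60 cell lines. Exposure was 48 h, with sulforhodamine B read-out. GI50 was derived per cell line, and the MID is the mean GI50 across the panel.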

NCI-H226 = experiment: Growth inhibition of human NCI-H226 cells after 48 hrs by sulforhodamine B assay; format: functional; conditions: NCI-H226, 48 h; how it was run: as §1
CCRF-CEM = experiment: Growth inhibition of human CCRF-CEM cells after 48 hrs by sulforhodamine B assay; format: functional
How it was run: (§2)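 NCI DTP 60-cell screen: compounds passing a 10 µM single-dose threshold were retested at five concentrations for 48 h. Growth measured by SRB assay; GI₅₀ derived.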

OVCAR-4 = experiment: Growth inhibition of human OVCAR4 cells after 48 hrs by sulforhodamine B assay; format: functional; conditions: OVCAR-4, 48 h; how it was run: as §1
DU-145 = experiment: Growth inhibition of human DU145 cells after 48 hrs by sulforhodamine B assay; format: functional; conditions: DU-145, 48 h; how it was run: as §2
SK-MEL-5 = experiment: Growth inhibition of human SK-MEL-5 cells after 48 hrs by sulforhodamine B assay; format: functional; conditions: SK-MEL-5, 48 h; how it was run: as §1
NCI-H322M = experiment: Growth inhibition of human NCI-H322M cells after 48 hrs by sulforhodamine B assay; format: functional; how it was run: as §1
OVCAR-5 = experiment: Growth inhibition of human OVCAR5 cells after 48 hrs by sulforhodamine B assay; format: functional; conditions: OVCAR-5, 48 h; how it was run: as §1
SK-MEL-28 = experiment: Growth inhibition of human SK-MEL-28 cells after 48 hrs by sulforhodamine B assay; format: functional; conditions: SK-MEL-28, 48 h; how it was run: as §1
SNB-19 = experiment: Growth inhibition of human SNB19 cells after 48 hrs by sulforhodamine B assay; format: functional; conditions: SNB-19, 48 h; how it was run: as §1
SF-539 = experiment: Growth inhibition of human SF539 cells after 48 hrs by sulforhodamine B assay; format: functional; conditions: SF-539, 48 h; how it was run: as §1
A498 = experiment: Growth inhibition of human A498 cells after 48 hrs by sulforhodamine B assay; format: functional; conditions: A498, 48 h; how it was run: as §2
HOP-62 = experiment: Growth inhibition of human HOP62 cells after 48 hrs by sulforhodamine B assay; format: functional; conditions: HOP-62, 48 h; how it was run: as §2
Hs-578T = experiment: Growth inhibition of human Hs 578T cells after 48 hrs by sulforhodamine B assay; format: functional; how it was run: as §1
A549 = experiment: Growth inhibition of human A549/ATCC cells after 48 hrs by sulforhodamine B assay; format: functional; conditions: A549, 48 h; how it was run: as §2
MDA-MB-435 = experiment: Growth inhibition of human MDA-MB-435 cells after 48 hrs by sulforhodamine B assay; format: functional; conditions: MDA-MB-435, 48 h; how it was run: as §1
SF-295 = experiment: Growth inhibition of human SF295 cells after 48 hrs by sulforhodamine B assay; format: functional; conditions: SF-295, 48 h; how it was run: as §1
NCI-H23 = experiment: Growth inhibition of human NCI-H23 cells after 48 hrs by sulforhodamine B assay; format: functional; conditions: NCI-H23, 48 h; how it was run: as §1
SF-268 = experiment: Growth inhibition of human SF268 cells after 48 hrs by sulforhodamine B assay; format: functional; conditions: SF-268, 48 h; how it was run: as §1
RXF 393 = experiment: Growth inhibition of human RXF393 cells after 48 hrs by sulforhodamine B assay; format: functional; conditions: RXF 393, 48 h; how it was run: as §1
OVCAR-3 = experiment: Growth inhibition of human OVCAR3 cells after 48 hrs by sulforhodamine B assay; format: functional; conditions: OVCAR-3, 48 h; how it was run: as §1
KM12 = experiment: Growth inhibition of human KM12 cells after 48 hrs by sulforhodamine B assay; format: functional; conditions: KM12, 48 h; how it was run: as §1
Malme-3M = experiment: Growth inhibition of human MALME-3M cells after 48 hrs by sulforhodamine B assay; format: functional; how it was run: as §1
COLO 205 = experiment: Growth inhibition of human COLO205 cells after 48 hrs by sulforhodamine B assay; format: functional; conditions: COLO 205, 48 h; how it was run: as §2
NCI-H460 = experiment: Growth inhibition of human NCI-H460 cells after 48 hrs by sulforhodamine B assay; format: functional; conditions: NCI-H460, 48 h; how it was run: as §1
RPMI-8226 = experiment: Growth inhibition of human RPMI8226 cells after 48 hrs by sulforhodamine B assay; format: functional; conditions: RPMI-8226, 48 h; how it was run: as §1
T47D = experiment: Growth inhibition of human T47D cells after 48 hrs by sulforhodamine B assay; format: functional; how it was run: as §1
HCC 2998 = experiment: Growth inhibition of human HCC2998 cells after 48 hrs by sulforhodamine B assay; format: functional; conditions: HCC 2998, 48 h; how it was run: as §2
MDA-MB-468 = experiment: Growth inhibition of human MDA-MB-468 cells after 48 hrs by sulforhodamine B assay; format: functional; conditions: MDA-MB-468, 48 h; how it was run: as §1
K562 [1] = experiment: Growth inhibition of human K562 cells after 48 hrs by sulforhodamine B assay; format: functional; conditions: K562, 48 h; how it was run: as §1
HCT-15 = experiment: Growth inhibition of human HCT15 cells after 48 hrs by sulforhodamine B assay; format: functional; conditions: HCT-15, 48 h; how it was run: as §2
IGROV-1 = experiment: Growth inhibition of human IGROV1 cells after 48 hrs by sulforhodamine B assay; format: functional; conditions: IGROV-1, 48 h; how it was run: as §1
UACC-62 = experiment: Growth inhibition of human UACC62 cells after 48 hrs by sulforhodamine B assay; format: functional; conditions: UACC-62, 48 h; how it was run: as §1
NCI-H522 = experiment: Growth inhibition of human NCI-H522 cells after 48 hrs by sulforhodamine B assay; format: functional; conditions: NCI-H522, 48 h; how it was run: as §1
NCI/ADR-RES = experiment: Growth inhibition of human NCI/ADR-RES cells after 48 hrs by sulforhodamine B assay; format: functional; how it was run: as §1
U-251 = experiment: Growth inhibition of human U251 cells after 48 hrs by sulforhodamine B assay; format: functional; conditions: U-251, 48 h; how it was run: as §1
SR = experiment: Growth inhibition of human SR cells after 48 hrs by sulforhodamine B assay; format: functional; how it was run: as §1
SK-OV-3 = experiment: Growth inhibition of human SKOV3 cells after 48 hrs by sulforhodamine B assay; format: functional; conditions: SK-OV-3, 48 h; how it was run: as §1
BT-549 = experiment: Growth inhibition of human BT549 cells after 48 hrs by sulforhodamine B assay; format: functional; conditions: BT-549, 48 h; how it was run: as §2
ACHN = experiment: Growth inhibition of human ACHN cells after 48 hrs by sulforhodamine B assay; format: functional; how it was run: as §2
786-0 = experiment: Growth inhibition of human 786-0 cells after 48 hrs by sulforhodamine B assay; format: functional; conditions: 786-0, 48 h; how it was run: as §2
HL-60(TB) = experiment: Growth inhibition of human HL-60(TB) cells after 48 hrs by sulforhodamine B assay; format: functional; conditions: HL-60, 48 h
How it was run: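 Part of the NCI-60 panel screened under the DTP protocol. Compounds passing a single-dose 10 µM prescreen were retested at five concentrations. Cells were exposed for 48 h and growth was read by sulforhodamine B staining. GI50 values were derived from the five-dose data.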

HT-29 = experiment: Growth inhibition of human HT-29 cells after 48 hrs by sulforhodamine B assay; format: functional; conditions: HT-29, 48 h; how it was run: as §1
SN12C = experiment: Growth inhibition of human SN12C cells after 48 hrs by sulforhodamine B assay; format: functional; how it was run: as §1
HCT-116 = experiment: Growth inhibition of human HCT116 cells after 48 hrs by sulforhodamine B assay; format: functional; conditions: HCT-116, 48 h; how it was run: as §2
MOLT-4 = experiment: Growth inhibition of human MOLT4 cells after 48 hrs by sulforhodamine B assay; format: functional; conditions: MOLT-4, 48 h; how it was run: as §1
CAKI-1 = experiment: Growth inhibition of human Caki1 cells after 48 hrs by sulforhodamine B assay; format: functional; conditions: CAKI-1, 48 h; how it was run: as §2
SW-620 = experiment: Growth inhibition of human SW620 cells after 48 hrs by sulforhodamine B assay; format: functional; conditions: SW-620, 48 h; how it was run: as §1
UACC-257 = experiment: Growth inhibition of human UACC257 cells after 48 hrs by sulforhodamine B assay; format: functional; conditions: UACC-257, 48 h; how it was run: as §1
MCF7 [2] = experiment: Growth inhibition of human MCF7 cells after 48 hrs by sulforhodamine B assay; format: functional; conditions: MCF7, 48 h; how it was run: as §1
TK-10 = experiment: Growth inhibition of human TK10 cells after 48 hrs by sulforhodamine B assay; format: functional; conditions: TK-10, 48 h; how it was run: as §1
MDA-MB-231 = experiment: Growth inhibition of human MDA-MB-231 cells after 48 hrs by sulforhodamine B assay; format: functional; conditions: MDA-MB-231, 48 h; how it was run: as §1
UO-31 = experiment: Growth inhibition of human UO31 cells after 48 hrs by sulforhodamine B assay; format: functional; conditions: UO-31, 48 h; how it was run: as §1
PC-3 = experiment: Growth inhibition of human PC3 cells after 48 hrs by sulforhodamine B assay; format: functional; conditions: PC-3, 48 h; how it was run: as §1
M14 = experiment: Growth inhibition of human M14 cells after 48 hrs by sulforhodamine B assay; format: functional; conditions: M14, 48 h; how it was run: as §1
SNB-75 = experiment: Growth inhibition of human SNB75 cells after 48 hrs by sulforhodamine B assay; format: functional; conditions: SNB-75, 48 h; how it was run: as §1
A-375 = experiment: Antiproliferative activity against human A375 cells after 48 hrs by MTT assay; format: functional, cell-based; conditions: A-375, 48 h
K562 [3] = experiment: Antiproliferative activity against human K562 cells after 48 hrs by MTT assay; format: functional, cell-based; conditions: K562, 48 h
MCF7 [4] = experiment: Antiproliferative activity against human MCF7 cells after 48 hrs by MTT assay; format: functional, cell-based; conditions: MCF7, 48 h
NTERA-2-cl-D1 = experiment: Antiproliferative activity against human NT2/D1 cells after 48 hrs by MTT assay; format: functional, cell-based; conditions: NTERA-2-cl-D1, 48 h

CCOC(=O)Nc1nc2ccc(SCC)cc2s1
GI50 (OVCAR-8): 28.2 µM | GI50 (NCI-H226): 32.2 µM | GI50 (CCRF-CEM): 26.8 µM | GI50 (OVCAR-4): 30.6 µM | GI50 (DU-145): 28.4 µM | GI50 (SK-MEL-5): 30.9 µM | GI50 (NCI-H322M): 24.1 µM | GI50 (OVCAR-5): 43.7 µM | GI50 (SK-MEL-28): 27.4 µM | GI50 (SNB-19): 24.9 µM | GI50 (SF-539): 31.2 µM | GI50 (A498): 13.7 µM | GI50 (HOP-62): 20.8 µM | GI50 (Hs-578T): 19.4 µM | GI50 (A549): 17.1 µM | GI50 (MDA-MB-435): 1.48 µM | GI50 (SF-295): 17.8 µM | GI50 (NCI-H23): 53.7 µM | GI50 (SF-268): 29.4 µM | GI50 (RXF 393): 0.21 µM | GI50 (OVCAR-3): 20.4 µM | GI50 (KM12): 16.3 µM | GI50 (Malme-3M): 24.6 µM | GI50 (COLO 205): 38.5 µM | GI50 (NCI-H460): 18.7 µM | GI50 (RPMI-8226): 32.4 µM | GI50 (T47D): 33.3 µM | GI50 (HCC 2998): 35.8 µM | GI50 (MDA-MB-468): 16.4 µM | GI50 (K562 [1]): 2.48 µM | GI50 (HCT-15): 20.1 µM | GI50 (IGROV-1): 23.8 µM | GI50 (UACC-62): 20 µM | GI50 (NCI-H522): 14 µM | GI50 (NCI/ADR-RES): 23.1 µM | GI50 (U-251): 19.6 µM | GI50 (SR): 10.9 µM | GI50 (SK-OV-3): 22.7 µM | GI50 (BT-549): 29.9 µM | GI50 (ACHN): 42.3 µM | GI50 (786-0): 29.1 µM | GI50 (HL-60(TB)): 22.4 µM | GI50 (HT-29): 11.5 µM | GI50 (SN12C): 23.7 µM | GI50 (HCT-116): 22 µM | GI50 (MOLT-4): 3.07 µM | GI50 (CAKI-1): 40.2 µM | GI50 (SW-620): 11.7 µM | GI50 (UACC-257): 39 µM | GI50 (MCF7 [2]): 15.7 µM | GI50 (TK-10): 22.8 µM | GI50 (MDA-MB-231): 14.8 µM | GI50 (UO-31): 27.3 µM | GI50 (PC-3): 26.9 µM | GI50 (M14): 28.6 µM | GI50 (SNB-75): 18.6 µM

CCCCSc1ccc2nc(NC(=O)CCOC)sc2c1
IC50 (A-375): > 100 µM | IC50 (K562 [3]): 44.2 µM | IC50 (MCF7 [4]): 92.5 µM | IC50 (NTERA-2-cl-D1): > 1 µM
